Screens: PubChem, several laboratories
Sampled rows, rich in hits. Any-hit rate of the full collection: about 3.3%.
Hep lipid drop: inhibitors of hepatocyte lipid droplet formation, primary screen, imaging, high-throughput imaging, BODIPY stain | AML12 mouse hepatocytes, oleate lipid droplets | inhibition, % at 6.5 µM | 240,000 compounds, 0.4% hits;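 active means lipid droplet intensity inhibited by at least 50%, with more than 500 cells counted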
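Assay system: AML12 hepatocytes (mouse); Probe or stimulus: oleic acid at 100 µM to induce lipid droplet formation; Dosing: compound at 6.5 µM only; Schedule: compound with oleate, overnight; Detection: fluorescence imaging, 20x objective, two fields per well; Measure: % inhibition of lipid droplet signal.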
CendR NRP1 mod: modulators of CendR peptide binding to NRP-1, primary screen, biochemical, fluorescence polarization, uHTS. Neuropilin-1 (Homo sapiens), O14786. FAM-RPARPAR peptide binding to NRP-1. inhibition, % at 25 µM. 360,000 compounds, 0.85% hits;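 active means inhibition or corrected inhibition above about 18%, plus a signal ratio from 0.5 to 1.5, limit read from the data, passing the limit was not always enough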
Target sequence (O14786 whole entry, looked up): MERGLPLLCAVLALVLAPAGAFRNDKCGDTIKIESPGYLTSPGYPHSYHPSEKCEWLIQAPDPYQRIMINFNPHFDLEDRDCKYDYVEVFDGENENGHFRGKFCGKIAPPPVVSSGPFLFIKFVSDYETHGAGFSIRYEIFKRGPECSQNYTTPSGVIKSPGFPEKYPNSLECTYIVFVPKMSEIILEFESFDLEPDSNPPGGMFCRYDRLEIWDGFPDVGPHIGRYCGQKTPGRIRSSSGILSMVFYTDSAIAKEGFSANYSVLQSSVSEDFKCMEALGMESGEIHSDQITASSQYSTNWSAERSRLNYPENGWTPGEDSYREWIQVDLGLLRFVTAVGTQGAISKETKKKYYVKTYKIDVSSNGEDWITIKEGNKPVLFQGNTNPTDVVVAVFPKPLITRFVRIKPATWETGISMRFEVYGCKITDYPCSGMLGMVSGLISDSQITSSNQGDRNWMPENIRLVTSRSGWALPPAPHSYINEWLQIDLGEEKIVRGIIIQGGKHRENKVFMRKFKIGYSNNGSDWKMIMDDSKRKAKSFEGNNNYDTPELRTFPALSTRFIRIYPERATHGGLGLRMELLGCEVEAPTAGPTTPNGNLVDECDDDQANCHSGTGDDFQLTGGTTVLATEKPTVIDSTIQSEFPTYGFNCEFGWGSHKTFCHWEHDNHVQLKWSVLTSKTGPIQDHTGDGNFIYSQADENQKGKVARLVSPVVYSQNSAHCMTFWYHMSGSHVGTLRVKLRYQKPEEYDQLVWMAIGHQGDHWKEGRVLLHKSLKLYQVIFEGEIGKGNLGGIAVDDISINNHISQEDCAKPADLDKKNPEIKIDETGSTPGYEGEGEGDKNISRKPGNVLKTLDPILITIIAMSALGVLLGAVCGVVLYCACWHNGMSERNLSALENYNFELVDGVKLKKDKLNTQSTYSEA
Arrestin-AP2 inh: inhibitors of beta-arrestin/AP2 binding, primary screen, biochemical, GPCR trafficking, flow cytometry; beta-arrestin 1 C-terminal peptide binding to AP2 beta2-adaptin appendage (human); FITC-arrestin peptide / GST-AP2 beads; AP2 beta2 appendage carries R879A mutation; inhibition, % at 10 µM; 340,000 compounds, 0.31% hits; AID 504490, 2011;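 active means inhibition above a set limit, near 3 SD of compounds lacking own fluorescence, cut at about 54% in these data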;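 further: plate controls were DMSO wells for no effect and 5 µM unlabelled arrestin peptide for full effect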
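Material – GST-tagged AP2 beta2-adaptin appendage (R879A) on 4 µm glutathione beads · Probe or stimulus – fluorescein-tagged arrestin peptide at 50 nM final · Timing – 12 min plus 1 h, RT · Detection – bead flow cytometry, FITC channel · Read-out basis – inhibition as reduced fluorescein signal on beads, percent · Medium – PBS plus Tween 20 (0.05%) and BSA (0.1%)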
m5-HT2A agonist: mouse Htr2a agonists via beta-arrestin recruitment, primary screen, cell-based, luminescence | 360,000 compounds, 0.66% hits | activation, % at 7.6 µM | CHO-K1 mHTR2A beta-arrestin complementation; percent of 30 µM serotonin response | 5-hydroxytryptamine receptor 2A (Mus musculus), P35363 | AID 624169, 2012;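 active means activation above a run cutoff, the mean activation of all tested compounds plus 3 SD, cut at about 14% in these data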;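 further: 0% = plate median of compound wells and 100% = 30 µM serotonin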
M18AAP inhibitor: PfM18AAP inhibitors, malaria aminopeptidase, primary screen, biochemical, QFRET, recombinant enzyme. M18 aspartyl aminopeptidase (Plasmodium falciparum 3D7). H-Glu-NHMec fluorogenic cleavage. inhibition, % at 7.35 µM. 290,000 compounds, 1.2% hits. AID 1822, 2009;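 active means inhibition above the campaign mean inhibition over all tested compounds plus 3 SD, cut at about 28% in these data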;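 further: 0% = plate median of test compound wells and 100% = 2 mM ZnCl2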
HGIII-sPLA2 inh: human group III sPLA2 inhibitors, primary screen, biochemical, QFRET, BODIPY PC-A2 liposome substrate. Group 3 secretory phospholipase A2 (Homo sapiens), Q9NZ20. QFRET BODIPY PC-A2 liposome hydrolysis, fluorescence. inhibition, % at 12.2 µM. 370,000 compounds, 0.56% hits;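 active means inhibition above mean plus 3 SD of compounds lying within the high and low control bounds, cut at about 19% in these data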;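 further: 0% = median of test compound wells and 100% = no enzyme DMSO wells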
sPLA2 confirm: human group III sPLA2 inhibitors, confirmation, biochemical, QFRET, triplicate; inhibition, % at 12.2 µM; 2,000 compounds, 34% hits; recombinant hGIII-sPLA2, BODIPY PC-A2 QFRET fluorescence; shares compounds with HGIII-sPLA2 inh;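 active means mean inhibition across triplicates above the hit cutoff set in the earlier primary screen, cut at about 19% in these data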;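 further: 0% = enzyme with DMSO and 100% = DMSO wells lacking enzyme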
BODIPY interf: 535nm fluorescence optical interference, confirmation, artefact control for HGIII-sPLA2 inhibitor project, biochemical, QFRET | shares compounds with HGIII-sPLA2 inh | BODIPY FL product fluorescence interference | inhibition, % at 12.2 µM | 2,000 compounds, 8.5% hits | AID 743282, 2014;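 active means average inhibition above the solvent-only control mean plus 3 SD, cut at about 6% in these data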;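 further: 0% = DMSO with substrate plus product and 100% = DMSO with substrate alone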
BODIPY interf DR: 535nm fluorescence optical interference, dose response, artefact control for HGIII-sPLA2 inhibitor project, biochemical, QFRET. shares compounds with HGIII-sPLA2 inh. BODIPY FL product fluorescence interference, cell-free. IC50, µM. 240 tested, under 10 active;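 active means IC50 at or below 10 µM; inactive means IC50 above 10 µM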
* marks the source's active call; other numbers are inactive results; · = not tested or not shown.

SMILES | Hep lipid drop | CendR NRP1 mod | Arrestin-AP2 inh | m5-HT2A agonist | M18AAP inhibitor | HGIII-sPLA2 inh | sPLA2 confirm | BODIPY interf | others
CCOC(=O)N1C(=O)NC(=O)C1c1ccc(OC)cc1 (configuration not stated) | · | 8 | 16 | 5 | · | -4 | · | ·
O=C(CN1CCCCCC1)NCC1CCCO1 (configuration not stated) | 19 | 0 | 14 | 0 | -1 | 2 | · | ·
Nc1ccccc1C(=O)NC1CCCNC1=O (configuration not stated) | · | 11 | 17 | 0 | · | -4 | · | ·
COCCN1CCCc2nc(-c3ccc(Br)cc3)ccc21 | · | · | · | · | · | 10 | · | ·
O=C(O)CC1(CC(=O)Nc2ccccc2N2CCOCC2)CCCC1 | 1 | 2 | -4 | 0 | -4 | -1 | · | ·
CCc1nc2c(OCCn3cccc3)cccn2c1N(C)C(=O)c1ccccc1F | · | -3 | · | 1 | · | -20 | · | ·
COCCN1C[C@@H](CO)O[C@@H](n2cnc3c(N4CCCC4)ncnc32)C1 | · | -4 | · | 0 | · | 20* | 1 | -2
COc1ccc(/C=N/NC(N)=S)cc1 | 1 | 4 | -3 | 13 | -5 | 21* | 2 | -9
O=C(CCc1nnc(C2CCCCC2)o1)N1CCN(C2CCCCC2)CC1 | 1 | 16 | 33 | 1 | 6 | -3 | · | ·
Cc1cc(C)c(OCC(=O)OCC(=O)NCc2ccco2)c(C)c1 | · | -21 | · | 2 | · | -2 | · | ·
NNc1nc2c(Cl)c(Cl)ccc2s1 | 17 | 1 | 0 | 1 | 30* | 24* | 19 | 13*
N#CC1=C(N)SC(N)=C(C#N)C1C1C=CCCC1 (configuration not stated) | 2 | -28 | 6 | -3 | 21 | 12 | · | ·
Cc1ccc(-c2cc(C(=O)NN=Cc3c(O)ccc4ccccc34)[nH]n2)cc1C | · | · | · | · | · | 26* | -17 | -10
O=C(Nc1ccc(COc2ccccc2)cc1)Oc1ccccc1N1CCOCC1 | 8 | -4 | -2 | 6 | -1 | 25* | 2 | -10
O=C(Nc1ccc(F)cc1)Nc1cccnc1 | 32 | 4 | 1 | -6 | 7 | -6 | · | ·
CCOC(=O)C1(C)CCN1C(=O)Cc1ccc(OC)cc1 (configuration not stated) | · | 6 | · | 0 | · | 25* | 7 | -4
CCOC(=O)CN1C(=O)S/C(=C/c2ccc3c(c2)n(C)c(=O)n3C)C1=O | 3 | -2 | -5 | 2 | 3 | -2 | · | ·
CCN(CC)c1ccc(C(=S)NC2CCCCC2)cc1 | -6 | -7 | 15 | -7 | 1 | 13 | · | ·
CCCCOC(=O)Nc1ccccc1C(=O)N1CCCC1 | -6 | 12 | -13 | 2 | -4 | 22* | 2 | -9
C=CCNC(=S)NNc1nc(Nc2ccccc2)nc(N2CCCCC2)n1 | 9 | 1 | -14 | -4 | 23 | 8 | · | ·
COC(=O)Cn1c2ccccc2c(=O)n1C(C)C | · | -3 | · | 9 | · | 20* | 1 | 1
CCCCCOc1ccc(Br)cc1CSC(=N)N | -9 | 35* | 17 | -4 | 2 | 29* | 21* | -29
Cc1nnc(NC(=O)c2ccccc2Oc2ccccc2)s1 | 2 | 5 | -1 | 2 | -17 | -3 | · | ·
COc1ccc(-c2n[nH]c(=S)nc2-c2ccc(OC)cc2)cc1 | -3 | -4 | -12 | -1 | 7 | 19* | 26* | 5
Cc1ccccc1OCC(=O)Nc1ccc2c(c1)OCO2 | · | -5 | -1 | 1 | 3 | 23* | -2 | -8
SMILES | Hep lipid drop | CendR NRP1 mod | Arrestin-AP2 inh | m5-HT2A agonist | M18AAP inhibitor | HGIII-sPLA2 inh | sPLA2 confirm | BODIPY interf | others
Cc1cc(N2CCN(c3ccccc3)CC2)n2ncnc2n1 | 3 | -12 | 11 | -2 | 2 | 93* | 0 | -7
C=CCNS(=O)(=O)c1ccc(OCC(=O)OC)cc1 | -6 | 0 | 22 | -1 | 0 | 24* | 1 | -2
O=C(N[C@H](C(=O)N1CCC[C@H]1C(=O)NCCc1ccccc1Cl)c1ccccc1)C1CCCC1 | · | · | · | · | · | 10 | · | ·
CC1CN(Cc2ccccc2Cl)CC(C)O1 (configuration not stated) | 5 | 9 | 5 | -3 | 0 | 19* | -1 | -10
CN(C)CCOc1cc(Cl)cc(Cl)c1 | -21 | -4 | 3 | -5 | 3 | 7 | · | ·
CN1OC[C@@H]2CN(C(=O)c3ccc([N+](=O)[O-])cc3)[C@H](c3ccccc3Br)C[C@@H]21 | · | · | · | · | · | 1 | · | ·
COc1ccc2c(=O)cc(-c3cccnc3)oc2c1OC | 2 | -1 | 18 | -12 | 0 | 20* | -1 | -6
O=C(c1ccccc1)c1cccs1 | -20 | 7 | 0 | 0 | 3 | 2 | · | ·
O=C1C=C(NCc2ccccc2)C2(CCCCC2)O1 | · | -9 | -9 | 1 | -9 | 4 | · | ·
O=S(=O)(Cc1ccc(Cl)cc1)N1CCCC1 | -10 | -9 | -1 | -2 | 1 | 21* | 5 | -8
CCNC(=O)NC(=O)COC(=O)C1CSC2(C)CCC(=O)N12 (configuration not stated) | 23 | -7 | 2 | -1 | 3 | 5 | · | ·
C/C(=N\NC(=O)COc1cccc(C)c1)c1ccc2ccccc2c1O | 1 | -6 | -3 | -4 | 25 | 22* | 39* | 6.0*
Cn1c(=O)c2c(ncn2Cc2ccccc2)n(C)c1=O | -6 | -4 | -3 | 7 | -4 | -1 | · | ·
Cc1cc(N2CCN(C(=O)OC(C)(C)C)C[C@H]2C)ccc1N1CCS(=O)(=O)CC1 | · | · | · | · | · | 6 | · | ·
Cc1ccc(C2=N/C(=C/N3CCOCC3)C(=O)O2)cc1 | -13 | -2 | 27 | 4 | 8 | -3 | · | ·
